In ChEMBL document CHEMBL4346653, “A2B Adenosine Receptor Antagonists with Picomolar Potency” (J Med Chem, 2019):

Tests used:
[1] = molecular target: T1, Adenosine receptor A2b (Homo sapiens) (UniProt P29275); assay: Competitive antagonist activity at recombinant human A2B adenosine receptor expressed in CHO cells assessed as reduction in NECA-induced […] cAMP accumulation preincubated for 10 mins followed by NECA stimulation for 15 mins […] and measured after 15 mins; type: functional, cell-based
T1 sequence (whole entry): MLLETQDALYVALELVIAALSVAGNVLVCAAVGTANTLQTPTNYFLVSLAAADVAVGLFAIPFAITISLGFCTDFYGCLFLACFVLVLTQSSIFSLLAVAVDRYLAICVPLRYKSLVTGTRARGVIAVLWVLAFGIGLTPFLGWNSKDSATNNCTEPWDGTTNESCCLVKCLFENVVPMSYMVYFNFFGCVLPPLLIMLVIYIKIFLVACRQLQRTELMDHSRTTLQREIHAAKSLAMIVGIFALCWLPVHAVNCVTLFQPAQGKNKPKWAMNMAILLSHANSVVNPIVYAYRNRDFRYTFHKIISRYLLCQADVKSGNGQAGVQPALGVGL

[2] = molecular target: T2, Adenosine receptor A1 (Homo sapiens, UniProt P30542); assay: Displacement of [3H]CCPA from recombinant human A1 adenosine receptor expressed in CHO cell membranes measured after 90 mins in presence of adenosine deaminase by liquid scintillation counting method
T2 sequence (P30542 whole entry): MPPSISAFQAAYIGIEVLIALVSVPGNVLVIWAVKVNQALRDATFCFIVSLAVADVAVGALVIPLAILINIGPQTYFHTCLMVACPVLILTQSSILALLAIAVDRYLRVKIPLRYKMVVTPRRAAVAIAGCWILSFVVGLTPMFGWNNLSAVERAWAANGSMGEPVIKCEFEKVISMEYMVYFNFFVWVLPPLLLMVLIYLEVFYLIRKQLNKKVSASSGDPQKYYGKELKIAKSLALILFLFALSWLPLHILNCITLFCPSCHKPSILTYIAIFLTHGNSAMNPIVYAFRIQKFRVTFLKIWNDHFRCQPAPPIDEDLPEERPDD
Summary of the method: (§1)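 Competition binding on membranes of cells recombinantly expressing the human receptor (CHO or HEK cells), with tritiated radioligand per subtype: [3H]PSB-603 for A2B, [3H]MSX-2 for A2A, [3H]CCPA for A1, [3H]PSB-11 for A3. Ki ± SEM from n = 3, some from extrapolated curves. Weak binders are reported as % inhibition of radioligand binding at 1 μM.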

[3] = molecular target: T3, Adenosine receptor A3 (Mus musculus) (UniProt Q61618); assay: Displacement of [3H]NECA from recombinant mouse A3 adenosine receptor expressed in CHO cell membranes at 1 uM measured after 180 mins in presence of adenosine deaminase by liquid scintillation counting method relative to control
T3 sequence (whole entry): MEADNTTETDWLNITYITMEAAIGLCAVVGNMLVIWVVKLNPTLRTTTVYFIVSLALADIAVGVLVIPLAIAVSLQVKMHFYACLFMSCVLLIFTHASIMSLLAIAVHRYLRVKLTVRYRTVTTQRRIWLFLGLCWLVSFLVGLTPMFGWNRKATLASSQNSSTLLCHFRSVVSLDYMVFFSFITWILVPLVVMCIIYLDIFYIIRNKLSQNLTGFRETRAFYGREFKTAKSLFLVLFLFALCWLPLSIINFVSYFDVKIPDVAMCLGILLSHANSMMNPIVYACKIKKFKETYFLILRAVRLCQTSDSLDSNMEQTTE

[4] = molecular target: T4, Adenosine receptor A1 (Homo sapiens) (UniProt P30542); assay: Displacement of [3H]CCPA from recombinant human A1 adenosine receptor expressed in CHO cell membranes at 1 uM measured after 90 mins in presence of adenosine deaminase by liquid scintillation counting method relative to control
T4 sequence (whole entry): T2 sequence (P30542 whole entry)
Summary of the method: (§2)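 Single-point competition binding at human AR subtype membranes, each against its own tritiated radioligand. The test compound is given at 1 μM, and the result is reported as percent inhibition of radioligand binding. The radioligand-specific footnotes give n = 3.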

[5] = molecular target: Adenosine receptor A2a (Homo sapiens, UniProt P29274); assay: Displacement of [3H]MSX-2 from recombinant human A2A adenosine receptor expressed in CHO cell membranes at 1 uM measured after 30 mins in presence of adenosine deaminase by liquid scintillation counting method relative to control; summary of the method: as §2
[6] = molecular target: T5, Adenosine receptor A3 (Homo sapiens, UniProt P0DMS8); assay: Displacement of [3H]PSB-11 from recombinant human A3 adenosine receptor expressed in CHO cell membranes measured after 45 mins in presence of adenosine deaminase by liquid scintillation counting method; summary of the method: as §1
T5 sequence (P0DMS8 whole entry): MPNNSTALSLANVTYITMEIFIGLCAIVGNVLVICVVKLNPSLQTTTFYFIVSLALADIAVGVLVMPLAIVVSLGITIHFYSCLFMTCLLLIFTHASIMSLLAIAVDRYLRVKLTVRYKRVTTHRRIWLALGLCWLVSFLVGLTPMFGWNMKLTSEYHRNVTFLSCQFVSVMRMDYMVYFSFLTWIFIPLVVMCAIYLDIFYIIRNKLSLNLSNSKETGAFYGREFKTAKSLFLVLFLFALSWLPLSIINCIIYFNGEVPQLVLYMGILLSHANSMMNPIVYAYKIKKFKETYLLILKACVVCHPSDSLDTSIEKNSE

[7] = molecular target: T6, Adenosine receptor A3 (Mus musculus, UniProt Q61618); assay: Displacement of [3H]NECA from recombinant mouse A3 adenosine receptor expressed in CHO cell membranes measured after 180 mins in presence of adenosine deaminase by liquid scintillation counting method
T6 sequence (Q61618 whole entry): T3 sequence (whole entry)

[8] = species: Homo sapiens; assay: Selectivity index, ratio of Ki for displacement of [3H]CCPA from recombinant human A1 adenosine receptor expressed in CHO cell membranes to Ki for displacement of [3H]PSB-603 from recombinant human A2B adenosine receptor expressed in CHO cell membranes
[9] = molecular target: T7, Adenosine receptor A1 (Mus musculus, UniProt Q60612); assay: Displacement of [3H]CCPA from recombinant mouse A1 adenosine receptor expressed in CHO cell membranes measured after 90 mins in presence of adenosine deaminase by liquid scintillation counting method
T7 sequence (Q60612 whole entry): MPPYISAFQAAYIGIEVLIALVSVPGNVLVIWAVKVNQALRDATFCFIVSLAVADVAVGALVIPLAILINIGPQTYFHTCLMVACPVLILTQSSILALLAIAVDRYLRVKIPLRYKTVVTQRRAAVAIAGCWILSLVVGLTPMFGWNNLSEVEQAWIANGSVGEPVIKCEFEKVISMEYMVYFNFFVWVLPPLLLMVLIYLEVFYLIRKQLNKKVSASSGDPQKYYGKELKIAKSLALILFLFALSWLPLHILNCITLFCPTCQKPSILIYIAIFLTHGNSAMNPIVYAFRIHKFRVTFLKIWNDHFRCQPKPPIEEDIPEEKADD

Adenosine receptor A2a, sequence (P29274 whole entry): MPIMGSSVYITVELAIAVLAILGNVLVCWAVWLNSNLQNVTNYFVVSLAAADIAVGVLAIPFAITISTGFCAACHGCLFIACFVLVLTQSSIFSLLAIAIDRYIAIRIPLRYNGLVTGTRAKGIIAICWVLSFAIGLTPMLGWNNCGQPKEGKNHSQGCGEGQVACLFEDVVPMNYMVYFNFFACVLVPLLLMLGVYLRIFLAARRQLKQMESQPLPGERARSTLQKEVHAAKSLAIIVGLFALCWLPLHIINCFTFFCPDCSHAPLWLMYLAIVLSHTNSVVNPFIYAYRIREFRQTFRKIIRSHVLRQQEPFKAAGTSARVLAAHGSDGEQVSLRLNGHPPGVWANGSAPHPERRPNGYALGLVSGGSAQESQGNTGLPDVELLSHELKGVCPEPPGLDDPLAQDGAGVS

Compound	Kb [1] [nM]	Ki [2] [nM]	inhibition [3] [%]	inhibition [4] [%]	inhibition [5] [%]	Ki [6] [nM]	Ki [7] [nM]	Ratio Ki [8]	Ki [9] [nM]
CCCn1c(=O)[nH]c2nc(-c3ccc(S(=O)(=O)N4CCN(c5ccc(Br)cc5)CC4)cc3)[nH]c2c1=O	0.0598	> 1000	8	13	33	> 1000	> 1000	> 12000	> 1000
CCCn1c(=O)c2[nH]c(-c3ccc(S(=O)(=O)N4CCN(c5ccc(Cl)cc5)CC4)cc3)nc2n(C)c1=O	1.61	> 1000	-0.833	22	33	> 1000	> 1000	> 520	1520
CCCn1c(=O)[nH]c2nc(-c3ccc(S(=O)(=O)N4CCN(c5cccc(F)c5)CC4)cc3)[nH]c2c1=O	0.167	> 1000	-2	34	38	> 1000	> 1000	> 1580	> 300
